Test results taken from ChEMBL document CHEMBL1142492 (J Med Chem, 2008).

Legend:
[1] = molecular target: Serine/threonine-protein kinase RIO3 (Homo sapiens) (UniProt O14730); assay: Inhibition of RIOK3 at 3 uM
[2] = molecular target: Phosphatidylinositol 4-phosphate 5-kinase type-1 alpha (Homo sapiens) (UniProt Q99755); assay: Inhibition of PIP5K1A at 3 uM
[3] = molecular target: Aurora kinase B (Homo sapiens) (UniProt Q96GD4); assay: Inhibition of AURKB at 3 uM
[4] = molecular target: Serine/threonine-protein kinase TAO1 (Homo sapiens) (UniProt Q7L7X3); assay: Inhibition of TAOK1 at 3 uM
[5] = molecular target: Serine/threonine-protein kinase 17B (Homo sapiens) (UniProt O94768); assay: Inhibition of DRAK2 at 3 uM
Chain of Serine/threonine-protein kinase 17B (Homo sapiens) (O94768 whole entry): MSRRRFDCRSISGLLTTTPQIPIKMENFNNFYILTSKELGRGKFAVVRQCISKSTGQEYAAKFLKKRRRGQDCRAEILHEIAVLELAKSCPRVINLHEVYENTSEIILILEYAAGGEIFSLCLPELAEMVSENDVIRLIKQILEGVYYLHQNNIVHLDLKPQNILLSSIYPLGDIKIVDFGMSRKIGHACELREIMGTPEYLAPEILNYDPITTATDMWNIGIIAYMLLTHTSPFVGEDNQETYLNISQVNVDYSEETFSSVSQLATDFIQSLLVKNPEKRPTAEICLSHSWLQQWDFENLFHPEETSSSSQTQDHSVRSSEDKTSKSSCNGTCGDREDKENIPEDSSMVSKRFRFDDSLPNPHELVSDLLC

[6] = molecular target: Casein kinase II subunit alpha' (Homo sapiens) (UniProt P19784); assay: Inhibition of CSNK2A2 at 3 uM
[7] = tested on: Proto-oncogene tyrosine-protein kinase receptor Ret (Homo sapiens), P07949 [V804L]; assay: Inhibition of RET V804L mutant at 3 uM
[8] = molecular target: Interferon-induced, double-stranded RNA-activated protein kinase (Homo sapiens) (UniProt P19525); assay: Inhibition of PRKR at 3 uM
[9] = tested on: Serine/threonine-protein kinase B-raf (Homo sapiens), P15056 [V600E]; assay: Inhibition of BRAF V600E mutant at 3 uM
[10] = molecular target: Serine/threonine-protein kinase BRSK1 (Homo sapiens) (UniProt Q8TDC3); assay: Inhibition of BRSK1 at 3 uM
Chain of Serine/threonine-protein kinase BRSK1 (Homo sapiens) (Q8TDC3 whole entry): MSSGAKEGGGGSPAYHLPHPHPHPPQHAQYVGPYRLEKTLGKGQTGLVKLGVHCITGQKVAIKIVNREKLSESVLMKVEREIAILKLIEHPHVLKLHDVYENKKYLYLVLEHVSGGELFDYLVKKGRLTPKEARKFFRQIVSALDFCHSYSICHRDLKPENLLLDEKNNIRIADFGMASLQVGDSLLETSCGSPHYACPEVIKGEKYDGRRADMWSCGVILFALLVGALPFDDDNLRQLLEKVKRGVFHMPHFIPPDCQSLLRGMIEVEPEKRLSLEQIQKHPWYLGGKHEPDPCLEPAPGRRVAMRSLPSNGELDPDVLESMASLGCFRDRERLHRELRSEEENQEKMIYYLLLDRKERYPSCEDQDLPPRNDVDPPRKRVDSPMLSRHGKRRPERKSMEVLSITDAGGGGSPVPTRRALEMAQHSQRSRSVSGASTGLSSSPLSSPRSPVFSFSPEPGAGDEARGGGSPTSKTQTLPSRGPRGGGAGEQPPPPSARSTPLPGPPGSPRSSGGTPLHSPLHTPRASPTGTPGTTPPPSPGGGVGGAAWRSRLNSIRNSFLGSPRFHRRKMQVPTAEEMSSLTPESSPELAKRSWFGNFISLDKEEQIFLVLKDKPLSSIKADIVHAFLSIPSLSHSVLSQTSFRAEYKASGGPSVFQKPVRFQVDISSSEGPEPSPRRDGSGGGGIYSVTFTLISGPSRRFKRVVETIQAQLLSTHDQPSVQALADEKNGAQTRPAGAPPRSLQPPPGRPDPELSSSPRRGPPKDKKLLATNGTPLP

[11] = molecular target: Protein-tyrosine kinase 2-beta (Homo sapiens) (UniProt Q14289); assay: Inhibition of PTK2B at 3 uM
Chain of Protein-tyrosine kinase 2-beta (Homo sapiens) (Q14289 whole entry, looked up): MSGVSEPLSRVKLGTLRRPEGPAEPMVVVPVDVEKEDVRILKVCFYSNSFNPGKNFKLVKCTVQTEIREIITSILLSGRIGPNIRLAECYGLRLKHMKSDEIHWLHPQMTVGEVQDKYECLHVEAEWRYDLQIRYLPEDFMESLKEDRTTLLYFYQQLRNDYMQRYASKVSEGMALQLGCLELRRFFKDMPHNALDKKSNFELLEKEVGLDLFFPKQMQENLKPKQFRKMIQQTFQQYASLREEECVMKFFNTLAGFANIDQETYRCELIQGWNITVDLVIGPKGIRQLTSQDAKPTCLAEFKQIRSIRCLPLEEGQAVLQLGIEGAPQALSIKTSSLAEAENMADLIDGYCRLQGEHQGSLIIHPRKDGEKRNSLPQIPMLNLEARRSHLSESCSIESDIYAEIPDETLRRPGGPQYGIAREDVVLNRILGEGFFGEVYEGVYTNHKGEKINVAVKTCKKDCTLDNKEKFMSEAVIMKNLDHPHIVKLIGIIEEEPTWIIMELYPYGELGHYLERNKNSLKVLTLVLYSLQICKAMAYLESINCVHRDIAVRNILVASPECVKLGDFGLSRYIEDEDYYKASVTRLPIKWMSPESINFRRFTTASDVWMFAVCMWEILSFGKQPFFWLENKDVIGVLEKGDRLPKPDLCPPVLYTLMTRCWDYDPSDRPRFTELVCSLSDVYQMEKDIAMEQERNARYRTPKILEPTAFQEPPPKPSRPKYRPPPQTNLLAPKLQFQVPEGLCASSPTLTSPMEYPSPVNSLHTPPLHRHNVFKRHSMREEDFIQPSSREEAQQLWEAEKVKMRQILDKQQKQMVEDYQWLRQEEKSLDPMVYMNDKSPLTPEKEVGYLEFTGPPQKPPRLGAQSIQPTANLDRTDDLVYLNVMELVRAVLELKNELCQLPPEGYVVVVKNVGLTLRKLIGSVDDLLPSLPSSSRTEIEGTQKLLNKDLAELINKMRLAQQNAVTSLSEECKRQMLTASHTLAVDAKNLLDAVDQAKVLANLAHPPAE

[12] = molecular target: Myosin light chain kinase, smooth muscle (Homo sapiens) (UniProt Q15746); assay: Inhibition of MYLK at 3 uM
[13] = molecular target: ALK tyrosine kinase receptor (Homo sapiens) (UniProt Q9UM73); assay: Inhibition of ALK at 3 uM
[14] = molecular target: Histamine H3 receptor (Homo sapiens) (UniProt Q9Y5N1); assay: Inhibition of human histamine H3 receptor at 3 uM
Procedure, shortened: (§1)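 Counter-screen binding/enzyme panel at single 3 μM, n=2; results as percent inhibition. Species per target as listed (rat NMDA, GABAA sites; human receptors, transporters; rabbit ACE).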

[15] = molecular target: Rho-associated protein kinase 2 (Homo sapiens, UniProt O75116); assay: Inhibition of ROCK2 at 3 uM
[16] = molecular target: Serine/threonine-protein kinase PAK 1 (Homo sapiens) (UniProt Q13153); assay: Inhibition of PAK1 at 3 uM
[17] = molecular target: Calcium/calmodulin-dependent protein kinase type II subunit delta (Homo sapiens) (UniProt Q13557); assay: Inhibition of CAMK2D at 3 uM
Rattus norvegicus [18] = species on record: Rattus norvegicus; conditions: 3 uM
[19] = molecular target: D(4) dopamine receptor (Homo sapiens) (UniProt P21917); assay: Inhibition of human dopamine D4 receptor at 3 uM; procedure, shortened: as §1
Chain of D(4) dopamine receptor (Homo sapiens) (P21917 whole entry): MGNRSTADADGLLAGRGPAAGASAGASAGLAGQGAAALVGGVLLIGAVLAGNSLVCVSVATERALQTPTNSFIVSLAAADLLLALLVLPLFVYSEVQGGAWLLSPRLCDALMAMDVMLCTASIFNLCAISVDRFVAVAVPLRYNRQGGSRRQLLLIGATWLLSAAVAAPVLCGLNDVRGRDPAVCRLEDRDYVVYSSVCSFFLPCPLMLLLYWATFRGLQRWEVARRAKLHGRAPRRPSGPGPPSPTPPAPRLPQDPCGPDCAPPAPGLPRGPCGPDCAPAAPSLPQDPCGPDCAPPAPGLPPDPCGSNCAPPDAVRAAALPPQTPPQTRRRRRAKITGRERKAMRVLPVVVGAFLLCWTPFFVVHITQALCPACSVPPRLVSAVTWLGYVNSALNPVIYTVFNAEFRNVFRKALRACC

[20] = molecular target: Serine/threonine-protein kinase DCLK3 (Homo sapiens) (UniProt Q9C098); assay: Inhibition of DCAMKL3 at 3 uM
[21] = molecular target: Histamine H2 receptor (Homo sapiens) (UniProt P25021); assay: Inhibition of human histamine H2 receptor at 3 uM; procedure, shortened: as §1
[22] = molecular target: Serine/threonine-protein kinase 35 (Homo sapiens) (UniProt Q8TDR2); assay: Inhibition of STK35 at 3 uM
[23] = molecular target: Gamma-aminobutyric acid receptor subunit alpha-1 (Rattus norvegicus) (UniProt P62813); assay: Displacement of muscimol from rat GABAA1 receptor at 3 uM; procedure, shortened: as §1
[24] = tested on: Tyrosine-protein kinase ABL1 (Homo sapiens), P00519 [F317L]; assay: Inhibition of ABL1 F317L mutant at 3 uM
[25] = molecular target: Glutamate NMDA receptor (Rattus norvegicus) (UniProt P35439+Q00959+Q00960+Q00961+Q62645+Q8VHN2+Q9R1M7); assay: Displacement of glycine from rat NMDA receptor at 3 uM; format: protein-complex assay; procedure, shortened: as §1
[26] = molecular target: Protein kinase C epsilon type (Homo sapiens) (UniProt Q02156); assay: Inhibition of PRKCE at 3 uM
[27] = molecular target: MAP kinase-activated protein kinase 5 (Homo sapiens) (UniProt Q8IW41); assay: Inhibition of MAPKAPK5 at 3 uM
Chain of MAP kinase-activated protein kinase 5 (Homo sapiens) (Q8IW41 whole entry): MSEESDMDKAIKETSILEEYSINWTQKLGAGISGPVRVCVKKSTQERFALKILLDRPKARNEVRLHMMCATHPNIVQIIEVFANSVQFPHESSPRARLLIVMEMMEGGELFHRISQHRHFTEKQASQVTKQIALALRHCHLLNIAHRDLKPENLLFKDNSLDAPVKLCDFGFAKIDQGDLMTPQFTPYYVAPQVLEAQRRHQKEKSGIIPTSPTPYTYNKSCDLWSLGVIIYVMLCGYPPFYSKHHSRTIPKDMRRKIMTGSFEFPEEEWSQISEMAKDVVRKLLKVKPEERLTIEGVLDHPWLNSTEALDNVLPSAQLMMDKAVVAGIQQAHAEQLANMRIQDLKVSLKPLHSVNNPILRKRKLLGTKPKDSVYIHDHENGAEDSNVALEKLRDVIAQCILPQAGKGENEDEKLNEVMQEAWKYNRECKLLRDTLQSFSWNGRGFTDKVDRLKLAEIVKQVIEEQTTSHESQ

[28] = molecular target: cAMP-dependent protein kinase catalytic subunit alpha (Homo sapiens) (UniProt P17612); assay: Inhibition of PKAC-alpha at 3 uM
[29] = molecular target: Serine/threonine-protein kinase 38-like (Homo sapiens) (UniProt Q9Y2H1); assay: Inhibition of NDR2 at 3 uM
[30] = molecular target: Activin receptor type-2B (Homo sapiens) (UniProt Q13705); assay: Inhibition of ACVR2B at 3 uM
[31] = Clearance in Sprague-Dawley rat at 1 mg/kg, iv; conditions: in vivo
[32] = molecular target: Misshapen-like kinase 1 (Homo sapiens) (UniProt Q8N4C8); assay: Inhibition of MINK at 3 uM
[33] = molecular target: Serine/threonine-protein kinase PLK3 (Homo sapiens) (UniProt Q9H4B4); assay: Inhibition of PLK3 at 3 uM
[34] = molecular target: SRSF protein kinase 2 (Homo sapiens) (UniProt P78362); assay: Inhibition of SRPK2 at 3 uM
[35] = molecular target: Prostaglandin E2 receptor EP4 subtype (Homo sapiens) (UniProt P35408); assay: Inhibition of human prostanoid EP4 receptor at 3 uM; procedure, shortened: as §1
[36] = tested on: Tyrosine-protein kinase ABL1 (Homo sapiens), P00519 [H396P]; assay: Inhibition of ABL1 H396P mutant at 3 uM
[37] = molecular target: Adenosine receptor A2a (Homo sapiens) (UniProt P29274); assay: Inhibition of human adenosine A2A receptor at 3 uM; procedure, shortened: as §1
[38] = molecular target: Serine/threonine-protein kinase NLK (Homo sapiens) (UniProt Q9UBE8); assay: Inhibition of NLK at 3 uM
[39] = molecular target: Serine/threonine-protein kinase D1 (Homo sapiens) (UniProt Q15139); assay: Inhibition of PRKD1 at 3 uM
[40] = molecular target: Serine/threonine-protein kinase 17A (Homo sapiens) (UniProt Q9UEE5); assay: Inhibition of DRAK1 at 3 uM
[41] = molecular target: Dual specificity protein kinase CLK4 (Homo sapiens) (UniProt Q9HAZ1); assay: Inhibition of CLK4 at 3 uM
Rattus norvegicus [42] = species on record: Rattus norvegicus; conditions: 3 uM; remark: listed apart in the source
[43] = molecular target: Serine/threonine-protein kinase D3 (Homo sapiens) (UniProt O94806); assay: Inhibition of PRKD3 at 3 uM
Chain of Serine/threonine-protein kinase D3 (Homo sapiens) (O94806 whole entry): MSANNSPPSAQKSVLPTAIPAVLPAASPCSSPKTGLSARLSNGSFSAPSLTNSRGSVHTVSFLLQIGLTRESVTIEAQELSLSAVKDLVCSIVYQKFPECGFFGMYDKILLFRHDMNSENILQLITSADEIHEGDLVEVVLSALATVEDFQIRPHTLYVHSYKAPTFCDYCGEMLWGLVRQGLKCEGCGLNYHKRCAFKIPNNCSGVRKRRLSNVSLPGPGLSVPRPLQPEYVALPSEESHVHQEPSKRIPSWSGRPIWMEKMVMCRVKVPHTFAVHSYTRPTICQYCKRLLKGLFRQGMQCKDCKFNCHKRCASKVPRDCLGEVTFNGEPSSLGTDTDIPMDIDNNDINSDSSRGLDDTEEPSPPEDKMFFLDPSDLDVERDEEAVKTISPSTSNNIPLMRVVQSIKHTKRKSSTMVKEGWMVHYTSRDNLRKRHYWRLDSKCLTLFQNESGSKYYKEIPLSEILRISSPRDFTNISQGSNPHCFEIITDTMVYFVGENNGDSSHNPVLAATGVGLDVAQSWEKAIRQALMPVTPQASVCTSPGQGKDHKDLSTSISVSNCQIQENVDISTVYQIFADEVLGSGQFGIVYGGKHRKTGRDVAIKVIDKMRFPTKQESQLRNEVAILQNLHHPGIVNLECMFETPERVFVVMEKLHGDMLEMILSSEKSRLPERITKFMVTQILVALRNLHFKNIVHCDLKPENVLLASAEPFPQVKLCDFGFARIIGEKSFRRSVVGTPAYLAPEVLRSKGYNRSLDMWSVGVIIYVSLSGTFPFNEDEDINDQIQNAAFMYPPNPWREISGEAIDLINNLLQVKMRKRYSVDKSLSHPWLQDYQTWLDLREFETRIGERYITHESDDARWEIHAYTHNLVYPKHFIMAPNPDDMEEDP

[44] = molecular target: Alpha-2A adrenergic receptor (Homo sapiens) (UniProt P08913); assay: Inhibition of human adrenergic alpha2A receptor at 3 uM
Chain of Alpha-2A adrenergic receptor (Homo sapiens) (P08913 whole entry): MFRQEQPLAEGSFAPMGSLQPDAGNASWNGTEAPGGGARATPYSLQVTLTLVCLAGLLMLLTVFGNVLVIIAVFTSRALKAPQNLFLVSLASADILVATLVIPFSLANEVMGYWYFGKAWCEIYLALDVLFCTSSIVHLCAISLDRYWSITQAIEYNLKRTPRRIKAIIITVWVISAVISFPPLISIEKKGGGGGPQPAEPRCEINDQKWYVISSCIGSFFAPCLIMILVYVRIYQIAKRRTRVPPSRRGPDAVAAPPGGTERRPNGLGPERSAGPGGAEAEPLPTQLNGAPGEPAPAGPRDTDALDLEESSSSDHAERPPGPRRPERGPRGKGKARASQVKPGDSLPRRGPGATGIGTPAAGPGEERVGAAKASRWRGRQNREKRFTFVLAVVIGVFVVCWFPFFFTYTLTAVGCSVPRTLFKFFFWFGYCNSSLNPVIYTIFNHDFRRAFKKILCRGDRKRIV

[45] = molecular target: Mitogen-activated protein kinase kinase kinase 7 (TAK1) (Homo sapiens) (UniProt O43318); assay: Inhibition of TAK1 at 3 uM
[46] = molecular target: Serine/threonine-protein kinase Nek6 (Homo sapiens) (UniProt Q9HC98); assay: Inhibition of NEK6 at 3 uM
Chain of Serine/threonine-protein kinase Nek6 (Homo sapiens) (Q9HC98 whole entry): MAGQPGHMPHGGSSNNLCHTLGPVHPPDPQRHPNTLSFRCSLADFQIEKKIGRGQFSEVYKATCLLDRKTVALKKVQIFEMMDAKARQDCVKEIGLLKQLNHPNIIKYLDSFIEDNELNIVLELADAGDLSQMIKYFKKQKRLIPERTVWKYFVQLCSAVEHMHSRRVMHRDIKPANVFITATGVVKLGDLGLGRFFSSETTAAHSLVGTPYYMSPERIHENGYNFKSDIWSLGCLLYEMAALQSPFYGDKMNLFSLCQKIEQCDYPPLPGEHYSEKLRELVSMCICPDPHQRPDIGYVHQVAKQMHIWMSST

CN(C)CCOc1cc(-c2cn[nH]c2)ccc1NC(=O)C1COc2ccccc2O1 (stereo unspecified) [SR-3677]
inhibition [1]: < 10%
inhibition [2]: < 10%
inhibition [3]: < 10%
inhibition [4]: < 10%
inhibition [5]: < 10%
inhibition [6]: < 10%
inhibition [7]: < 10%
inhibition [8]: < 10%
inhibition [9]: < 10%
inhibition [10]: < 10%
inhibition [11]: < 10%
inhibition [12]: < 10%
inhibition [13]: < 10%
inhibition [14]: -2%
inhibition [15]: 99.6%
inhibition [16]: < 10%
inhibition [17]: < 10%
inhibition (Rattus norvegicus [18]): -6%
inhibition [19]: -2%
inhibition [20]: < 10%
inhibition [21]: 1%
inhibition [22]: < 10%
inhibition [23]: 5%
inhibition [24]: < 10%
inhibition [25]: -10%
inhibition [26]: < 10%
inhibition [27]: < 10%
inhibition [28]: < 10%
inhibition [29]: < 10%
inhibition [30]: < 10%
clearance [31]: 61 mL/min/kg
inhibition [32]: < 10%
inhibition [33]: < 10%
inhibition [34]: < 10%
inhibition [35]: 5%
inhibition [36]: < 10%
inhibition [37]: 5%
inhibition [38]: < 10%
inhibition [39]: < 10%
inhibition [40]: < 10%
inhibition [41]: 90%
inhibition (Rattus norvegicus [42]): 0%
inhibition [43]: < 10%
inhibition [44]: 76%
inhibition [45]: < 10%
inhibition [46]: < 10%
